Experimental data from ChEMBL document CHEMBL1135327, “Comparison of the prevention of aflatoxin b(1)-induced genotoxicity by quercetin and quercetin pentaacetate” (2002).

Key:
[1] = The compound was evaluated for in Vitro binding of AFB1 to DNA in rat liver microsomes; Pre-incubation time being 10 mins; conditions: Microsome
[2] = The compound was evaluated for in Vitro binding of AFB1 to DNA in rat liver microsomes; Pre-incubation time being 20 mins; conditions: Microsome
[3] = The compound was evaluated for in Vitro binding of AFB1 to DNA in rat liver microsomes; Pre-incubation time being 30 mins; conditions: Microsome
[4] = species: Rattus norvegicus; test: Influence (5 uM) on transacetylase catalyzed time dependent activation of NADPH cytochrome C reductase at pre-incubation time being 10 mins; format: functional
In short: (§1)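 Rat liver microsomes were preincubated at 37 °C with test compound (in DMSO) in 0.05 M phosphate buffer, pH 7.7. Aliquots were taken at 5, 10, 20 and 30 min into a cuvette with EDTA, cytochrome C and NADPH. NADPH–cytochrome C reductase activity was followed at 550 nm. Values are means of four observations.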

[5] = species: Rattus norvegicus; test: Influence (5 uM) on transacetylase catalyzed time dependent activation of NADPH cytochrome C reductase at pre-incubation time being 30 mins; format: functional; in short: as §1
[6] = species: Rattus norvegicus; test: Influence (5 uM) on transacetylase catalyzed time dependent activation of NADPH cytochrome C reductase at pre-incubation time being 5 mins; format: functional; in short: as §1
[7] = species: Rattus norvegicus; test: Influence (5 uM) on transacetylase catalyzed time dependent activation of NADPH cytochrome C reductase at pre-incubation time being 20 mins; format: functional; in short: as §1
[8] = species: Rattus norvegicus; test: Effect of compound on AFB1-induced micronuclei formation in rat bone marrow cells (Activity: Micronucleated cells/1000 cells); format: functional
[9] = species: Rattus norvegicus; test: Effect of compound on AFB1-induced micronuclei formation in rat bone marrow cells in the presence of AFB1 (Activity: Micronucleated cells/1000 cells); format: functional
[10] = species: Rattus norvegicus; test: Influence (2 uM) on transacetylase catalyzed time dependent activation of NADPH cytochrome C reductase at pre-incubation time being 10 mins; format: functional; in short: as §1
[11] = species: Rattus norvegicus; test: Influence (2 uM) on transacetylase catalyzed time dependent activation of NADPH cytochrome C reductase at pre-incubation time being 20 mins; format: functional; in short: as §1
[12] = species: Rattus norvegicus; test: Influence (2 uM) on transacetylase catalyzed time dependent activation of NADPH cytochrome C reductase at pre-incubation time being 30 mins; format: functional; in short: as §1
[13] = species: Rattus norvegicus; test: Influence (2 uM) on transacetylase catalyzed time dependent activation of NADPH cytochrome C reductase at pre-incubation time being 5 mins; format: functional; in short: as §1

Row | SMILES | inhibition [1] [%] | inhibition [2] [%] | inhibition [3] [%] | Activation [4] [%] | Activation [5] [%] | Activation [6] [%] | Activation [7] [%] | Activity [8] | Activity [9] | Activation [10] [%] | Activation [11] [%] | Activation [12] [%] | Activation [13] [%]
1 | Cc1cc(=O)oc2c(O)c(O)ccc12 [4-METHYLDAPHNETIN] | 8.5 | 8.2 | 8.9 | 2.5 | 3.5 | 2.8 | 3.1 | – | – | – | – | – | –
2 | CC(=O)Oc1cc(OC(C)=O)c2c(=O)c(OC(C)=O)c(-c3ccc(OC(C)=O)c(OC(C)=O)c3)oc2c1 | 6.7 | 12.8 | 18 | 13.3 | 37 | 7.1 | 25 | 2.25 | 4.75 | – | – | – | –
3 | CC(=O)Oc1ccc2c(C)cc(=O)oc2c1OC(C)=O | 19 | 37.5 | 56.8 | – | – | – | – | 2.25 | 3.75 | 18.9 | 39.9 | 57.6 | 10.2
4 | O=c1c(O)c(-c2ccc(O)c(O)c2)oc2cc(O)cc(O)c12 [QUERCETIN] | 5.7 | 5.2 | 6.2 | 3.3 | 5.7 | 3.7 | 5.4 | 2 | 6 | – | – | – | –
